Measured values: ChEMBL document CHEMBL4813998, “Structural simplification of evodiamine: Discovery of novel tetrahydro-β-carboline derivatives as potent antitumor agents” (Bioorg Med Chem Lett, 2021)
The source made the active and inactive calls. No cut-off for these calls is given here.

What was measured:
[1] = Antiproliferative activity against human HCT116 cells assessed as growth inhibition by CCK8 assay; type: functional, cell-based, Epithelial cell
[2] = Antiproliferative activity against human A549 cells assessed as growth inhibition by CCK8 assay; type: functional, cell-based, Epithelial cell
[3] = Antiproliferative activity against human MDA-MB-231 cells assessed as growth inhibition by CCK8 assay; type: functional, cell-based, Epithelial cell
[4] = target: T1, DNA topoisomerase 1 (Homo sapiens) (UniProt P11387); assay: Inhibition of TOP1 (unknown origin) assessed as decrease in relaxation of supercoiled DNA using supercoiled plasmid DNA at 500 uM relative to camptothecin
T1 sequence (whole entry): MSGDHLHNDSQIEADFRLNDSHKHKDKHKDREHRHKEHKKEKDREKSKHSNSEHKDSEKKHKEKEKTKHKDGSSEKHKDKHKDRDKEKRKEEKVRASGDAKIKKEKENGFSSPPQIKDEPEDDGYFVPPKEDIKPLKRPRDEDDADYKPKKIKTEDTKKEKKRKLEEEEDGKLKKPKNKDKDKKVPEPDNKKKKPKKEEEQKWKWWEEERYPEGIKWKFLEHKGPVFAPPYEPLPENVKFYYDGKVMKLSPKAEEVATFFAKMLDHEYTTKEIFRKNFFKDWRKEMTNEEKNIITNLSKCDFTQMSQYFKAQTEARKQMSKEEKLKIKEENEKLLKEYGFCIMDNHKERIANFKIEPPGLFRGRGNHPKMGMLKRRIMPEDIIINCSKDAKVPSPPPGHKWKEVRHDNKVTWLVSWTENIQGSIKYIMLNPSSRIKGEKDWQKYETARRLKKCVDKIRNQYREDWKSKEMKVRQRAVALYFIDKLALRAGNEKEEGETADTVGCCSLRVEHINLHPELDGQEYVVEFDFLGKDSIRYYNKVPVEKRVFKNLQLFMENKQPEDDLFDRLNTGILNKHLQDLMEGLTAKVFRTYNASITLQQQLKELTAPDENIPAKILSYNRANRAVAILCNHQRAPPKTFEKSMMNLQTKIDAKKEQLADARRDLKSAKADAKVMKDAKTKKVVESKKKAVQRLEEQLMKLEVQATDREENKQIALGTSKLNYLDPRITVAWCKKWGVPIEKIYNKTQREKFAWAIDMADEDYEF
Procedure, shortened: (§1)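 Top1-mediated relaxation of supercoiled DNA was tested with compounds at 500 μM and 100 μM. Camptothecin served as the positive control.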

[5] = target: T1, DNA topoisomerase 1 (Homo sapiens); assay: Inhibition of TOP1 (unknown origin) assessed as decrease in relaxation of supercoiled DNA using supercoiled plasmid DNA at 100 uM relative to camptothecin; procedure, shortened: as §1
[6] = target: DNA topoisomerase 2-alpha (Homo sapiens) (UniProt P11388); assay: Inhibition of TOP2 (unknown origin) assessed as fractured DNA fragments using supercoiled plasmid DNA at 250 uM
Sequence of DNA topoisomerase 2-alpha (Homo sapiens) (P11388 whole entry, the tested form may be a part): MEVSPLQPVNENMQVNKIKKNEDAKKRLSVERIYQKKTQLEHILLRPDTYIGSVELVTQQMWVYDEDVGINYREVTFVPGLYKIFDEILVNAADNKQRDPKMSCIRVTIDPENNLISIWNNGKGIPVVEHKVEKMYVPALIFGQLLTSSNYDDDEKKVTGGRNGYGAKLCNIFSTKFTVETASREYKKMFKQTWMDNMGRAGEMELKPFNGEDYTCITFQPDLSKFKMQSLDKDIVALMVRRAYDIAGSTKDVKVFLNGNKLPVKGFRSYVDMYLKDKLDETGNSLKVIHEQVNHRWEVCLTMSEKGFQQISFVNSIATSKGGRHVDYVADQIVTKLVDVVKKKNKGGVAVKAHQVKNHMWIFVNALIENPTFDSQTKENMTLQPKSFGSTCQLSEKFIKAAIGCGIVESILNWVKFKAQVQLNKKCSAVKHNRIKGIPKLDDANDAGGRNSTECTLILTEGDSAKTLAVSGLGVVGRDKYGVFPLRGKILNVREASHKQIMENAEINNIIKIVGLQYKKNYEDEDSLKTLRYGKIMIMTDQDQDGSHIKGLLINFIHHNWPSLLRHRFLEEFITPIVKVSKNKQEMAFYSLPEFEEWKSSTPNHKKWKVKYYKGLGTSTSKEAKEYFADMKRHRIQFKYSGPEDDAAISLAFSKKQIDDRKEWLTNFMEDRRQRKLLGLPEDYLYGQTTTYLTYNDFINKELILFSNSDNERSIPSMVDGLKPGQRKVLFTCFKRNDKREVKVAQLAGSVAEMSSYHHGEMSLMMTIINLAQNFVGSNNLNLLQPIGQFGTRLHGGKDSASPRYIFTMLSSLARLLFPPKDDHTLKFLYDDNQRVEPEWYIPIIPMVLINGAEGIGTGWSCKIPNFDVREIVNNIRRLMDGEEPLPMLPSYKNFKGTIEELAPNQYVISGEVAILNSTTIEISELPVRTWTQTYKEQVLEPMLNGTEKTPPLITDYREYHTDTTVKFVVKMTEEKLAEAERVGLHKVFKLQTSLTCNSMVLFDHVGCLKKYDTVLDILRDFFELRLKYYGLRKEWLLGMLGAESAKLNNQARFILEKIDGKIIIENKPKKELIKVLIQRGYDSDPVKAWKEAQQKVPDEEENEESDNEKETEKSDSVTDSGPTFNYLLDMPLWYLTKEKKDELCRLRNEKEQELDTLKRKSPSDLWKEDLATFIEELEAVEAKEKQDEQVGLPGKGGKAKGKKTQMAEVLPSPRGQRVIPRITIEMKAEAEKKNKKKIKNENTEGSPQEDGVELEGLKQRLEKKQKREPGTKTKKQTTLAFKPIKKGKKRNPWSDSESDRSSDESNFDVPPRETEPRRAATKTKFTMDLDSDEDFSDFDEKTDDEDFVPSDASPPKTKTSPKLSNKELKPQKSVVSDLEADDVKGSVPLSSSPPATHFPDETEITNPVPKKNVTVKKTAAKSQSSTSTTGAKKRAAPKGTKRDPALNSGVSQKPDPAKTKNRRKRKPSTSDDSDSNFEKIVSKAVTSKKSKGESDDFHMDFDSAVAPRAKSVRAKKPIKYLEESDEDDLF
Procedure, shortened: (§2)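 Purified Top2 was incubated with DNA and compounds at 250 μM and 100 μM. The read-out was the appearance of fractured DNA fragments, with etoposide as the positive control.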

[7] = target: DNA topoisomerase 2-alpha (Homo sapiens) (UniProt P11388); assay: Inhibition of TOP2 (unknown origin) assessed as fractured DNA fragments using supercoiled plasmid DNA at 100 uM relative to etoposide; procedure, shortened: as §2
[8] = target: DNA topoisomerase 2-alpha (Homo sapiens) (UniProt P11388); assay: Inhibition of TOP2 (unknown origin) assessed as fractured DNA fragments using supercoiled plasmid DNA at 50 uM relative to etoposide
[9] = tested on: HCT-116; assay: Induction of apoptosis in human HCT116 cells assessed as increase in bax protein expression at 0.03 to 1.5 uM after 24 hrs by Western blot analysis; type: functional, cell-based; settings: dose 0.03-1.5 µM
Procedure, shortened: (§3)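 HCT116 cells were exposed to various concentrations for 24 h. Lysates were then probed by western blot for caspase-9, caspase-3, Bcl-2, Bax and cytochrome C.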

[10] = tested on: HCT-116; assay: Induction of apoptosis in human HCT116 cells assessed as decrease in Bcl-2 protein expression at 0.03 to 1.5 uM after 24 hrs by Western blot analysis; type: functional, cell-based; settings: dose 0.03-1.5 µM; procedure, shortened: as §3
[11] = tested on: HCT-116; assay: Induction of apoptosis in human HCT116 cells assessed as increase in caspase-3 expression after 24 hrs by Western blot analysis; type: functional, cell-based; settings: dose 0.03-1.5 µM; procedure, shortened: as §3
[12] = tested on: HCT-116; assay: Induction of apoptosis in human HCT116 cells assessed as increase in caspase-9 expression after 24 hrs by Western blot analysis; type: functional, cell-based; settings: dose 0.03-1.5 µM; procedure, shortened: as §3
[13] = tested on: HCT-116; assay: Antitumor activity against human HCT116 cells xenografted in nude mice assessed as tumor growth inhibition at 50 mg/kg/day, ip administered bid for 21 days relative to control; type: functional, organism-based; settings: time 21.0 day
Procedure, shortened: (§4)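 HCT116 cells were inoculated into nude mice to form xenografts. Dosing was intraperitoneal at 50 mg/kg/day for 21 consecutive days. Evodiamine was given at the same dosage as the comparator. Tumor growth and body weight after implantation were tracked, and data are reported as mean ± SEM.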

[14] = tested on: Mus musculus; assay: Toxicity in nude mouse xenografted with human HCT116 cells assessed as body weight loss at 50 mg/kg/day, ip administered bid for 21 days; type: functional, organism-based; settings: Epithelial cell, time 21.0 day; procedure, shortened: as §4
[15] = tested on: HCT-116; assay: Induction of apoptosis in human HCT116 cells assessed as increase in cytochrome c expression after 24 hrs by Western blot analysis; type: functional, cell-based; settings: dose 0.03-1.5 µM; procedure, shortened: as §3

Structure (SMILES)	IC50 ([1]; Homo sapiens, Epithelial cell)	IC50 ([2]; Homo sapiens, Epithelial cell)	IC50 ([3]; Homo sapiens, Epithelial cell)	also measured
COc1ccc2[nH]c3c(c2c1)CCN(C(=O)c1ccccc1)C3c1ccccc1Cl (stereo unspecified)	6.73 µM	27.2 µM	> 100 µM	
COc1ccc2[nH]c3c(c2c1)CCN(C(=O)c1ccccc1)C3c1cccc(Br)c1 (stereo unspecified)	3.24 µM	11.9 µM	40.8 µM	
COc1ccc2[nH]c3c(c2c1)CCN(C(=O)CCc1ccccc1)C3c1ccccc1 (stereo unspecified)	0.36 µM	7.91 µM	0.57 µM	inhibition [4]: Active; inhibition [5]: Active; inhibition [6]: Active; inhibition [7]: Active; inhibition [8]: Active
COc1ccc2[nH]c3c(c2c1)CCN(C(=O)CCc1ccccc1)C3c1ccc(Cl)c(Cl)c1 (single isomer, unassigned; (-))				IC50 ([1]; epithelial cell): 17.7 µM; IC50 ([2]; epithelial cell): 16.1 µM; IC50 ([3]; epithelial cell): > 50 µM
COc1ccc2[nH]c3c(c2c1)CCN(C(=O)c1ccccc1)C3c1ccc(Cl)c(Cl)c1 (stereo unspecified)	0.54 µM	1.66 µM	0.59 µM	inhibition [4]: Active; inhibition [5]: Active; inhibition [6]: Active; inhibition [7]: Active; inhibition [8]: Active
CN1c2ccccc2C(=O)N2CCc3c([nH]c4ccccc34)[C@H]21	19.6 µM	> 100 µM	49 µM	
O=C(c1cccc(F)c1)N1CCc2c([nH]c3ccccc23)C1c1ccccc1 (stereo unspecified)	32.5 µM	> 100 µM	57.6 µM	
COc1cccc(C(=O)N2CCc3c([nH]c4ccc(OC)cc34)C2c2ccccc2)c1 (stereo unspecified)	5.13 µM	12 µM	3.01 µM	
COc1ccc2[nH]c3c(c2c1)CCN(C(=O)CCc1ccc(F)cc1)C3c1ccccc1 (stereo unspecified)	0.72 µM	3.8 µM	0.34 µM	inhibition [4]: Active; inhibition [6]: Active; inhibition [7]: Active; inhibition [8]: Active
O=C(c1ccccc1)N1CCc2c([nH]c3ccc(O)cc23)C1c1ccccc1 (stereo unspecified)	20.9 µM	19.3 µM	> 100 µM	
COc1ccc2[nH]c3c(c2c1)CCN(C(=O)CCc1ccccc1)C3c1ccc(Cl)c(Cl)c1 (stereo in doubt; 45)				inhibition [4]: Active; inhibition [5]: Active; inhibition [6]: Active; inhibition [7]: Active; inhibition [8]: Active; Activity [9]: Active; Activity [10]: Active; Activity [11]: Active; Activity [12]: Active; Activity [13]: Active; Activity [14]: Active; Activity [15]: Dose-Dependent Effect
COc1ccc2[nH]c3c(c2c1)CCN(C(=O)c1ccccc1)C3c1ccc(F)c(F)c1 (stereo unspecified)	2.65 µM	30.2 µM	31 µM	
COc1cc([C@@H]2c3cc4c(cc3[C@@H](O[C@@H]3O[C@@H]5CO[C@@H](C)O[C@H]5[C@H](O)[C@H]3O)[C@H]3COC(=O)[C@H]23)OCO4)cc(OC)c1O				inhibition [6]: Active; inhibition [7]: Active; inhibition [8]: Active
O=C(c1ccccc1)N1CCc2c([nH]c3ccccc23)C1	21.4 µM	> 100 µM	45.4 µM	
COc1ccc2[nH]c3c(c2c1)CCN(C(=O)c1cccc(F)c1)C3c1ccccc1 (stereo unspecified)	4.8 µM	9.27 µM	3.28 µM	
COc1ccc2[nH]c3c(c2c1)CCN(C(=O)c1ccc(F)cc1)C3c1ccccc1 (stereo unspecified)	1.73 µM	12.7 µM	1.24 µM	

Structure (SMILES)	IC50 ([1]; Homo sapiens, Epithelial cell)	IC50 ([2]; Homo sapiens, Epithelial cell)	IC50 ([3]; Homo sapiens, Epithelial cell)	also measured
COc1ccc2[nH]c3c(c2c1)CCN(C(=O)c1ccc(Cl)cc1)C3c1ccccc1 (stereo unspecified)	5.56 µM	2.15 µM	1.11 µM	
COc1ccc2[nH]c3c(c2c1)CCN(C(=O)c1ccccc1)C3c1ccc(C)cc1 (stereo unspecified)	6.45 µM	17.4 µM	22.2 µM	
COc1ccc2[nH]c3c(c2c1)CCN(C(=O)c1ccccc1F)C3c1ccccc1 (stereo unspecified)	6.18 µM	18.7 µM	62.4 µM	
COc1ccc2[nH]c3c(c2c1)CCN(C(=O)CCc1ccccc1)C3c1ccc(Cl)c(Cl)c1 (single isomer, unassigned; (+))				IC50 ([1]; epithelial cell): 0.13 µM; IC50 ([2]; epithelial cell): 0.65 µM; IC50 ([3]; epithelial cell): 0.042 µM
CC(C)C1c2[nH]c3ccccc3c2CCN1C(=O)c1ccccc1 (stereo unspecified)	> 100 µM	> 100 µM	> 100 µM	
COc1ccc2[nH]c3c(c2c1)CCN(C(=O)c1ccccc1)C3c1ccc(Br)cc1 (stereo unspecified)	3.62 µM	2.09 µM	18.8 µM	
COc1ccc2[nH]c3c(c2c1)CCN(C(=O)c1ccccc1)C3c1ccccc1 (stereo unspecified)	2.53 µM	5.29 µM	1.48 µM	
COc1cccc(C(=O)N2CCc3c([nH]c4ccc(OC)cc34)C2c2ccc(Cl)c(Cl)c2)c1 (stereo unspecified)	1.97 µM	13.6 µM	0.68 µM	
COc1ccc(C(=O)N2CCc3c([nH]c4ccc(OC)cc34)C2c2ccc(Cl)c(Cl)c2)cc1 (stereo unspecified)	4.28 µM	44.6 µM	1.08 µM	
COc1ccc2[nH]c3c(c2c1)CCN(C(=O)c1ccc([N+](=O)[O-])cc1)C3c1ccccc1 (stereo unspecified)	58.1 µM	25.5 µM	6.18 µM	
COc1ccc(C(=O)N2CCc3c([nH]c4ccc(OC)cc34)C2c2ccccc2)cc1 (stereo unspecified)	6.14 µM	11.8 µM	2.81 µM	
COc1ccc2[nH]c3c(c2c1)CCN(C(=O)CCc1ccccc1F)C3c1ccccc1 (stereo unspecified)	7.76 µM	2.45 µM	0.27 µM	
O=C(c1ccccc1)N1CCc2c([nH]c3ccccc23)C1c1ccccc1 (stereo unspecified)	57.9 µM	> 100 µM	51.2 µM	
CC[C@@]1(O)C(=O)OCc2c1cc1n(c2=O)Cc2cc3ccccc3nc2-1 [CAMPTOTHECIN]	0.01 µM	0.045 µM	0.075 µM	
COc1ccc2[nH]c3c(c2c1)CCN(C(=O)c1ccc(F)cc1)C3c1ccc(Cl)c(Cl)c1 (stereo unspecified)	0.49 µM	14.1 µM	0.29 µM	inhibition [4]: Active; inhibition [5]: Active; inhibition [6]: Active; inhibition [7]: Active; inhibition [8]: Active
